Rows were chosen to be rich in hits. Some 3.3% of all compounds tested hit in one or more screens of this group.
DENV2 CPE – DENV2-induced cell death inhibition | DENV2-infected cells, cytopathic effect rescue, plate reader | CPE inhibition, % at 9.99 µM | 350,000 tested, 1.7% active | AID 651640; in the data active = CPE inhibition above about 20%, passing the limit was not always enough; tested in BHK-21 cells
E-selectin induc – induces E-selectin expression in human endothelial cells; P16581; HUVEC E-selectin immunofluorescence imaging; normalized: neutral wells 0, TNF-alpha wells 100; activation, % at 7.58 µM; 260,000 tested, 0.37% active;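 active = mean E-selectin-positive cell signal at least 10% of the positive control, reached in at least 60% of replicates, without over 20% cell loss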
Target sequence (P16581 whole entry, looked up): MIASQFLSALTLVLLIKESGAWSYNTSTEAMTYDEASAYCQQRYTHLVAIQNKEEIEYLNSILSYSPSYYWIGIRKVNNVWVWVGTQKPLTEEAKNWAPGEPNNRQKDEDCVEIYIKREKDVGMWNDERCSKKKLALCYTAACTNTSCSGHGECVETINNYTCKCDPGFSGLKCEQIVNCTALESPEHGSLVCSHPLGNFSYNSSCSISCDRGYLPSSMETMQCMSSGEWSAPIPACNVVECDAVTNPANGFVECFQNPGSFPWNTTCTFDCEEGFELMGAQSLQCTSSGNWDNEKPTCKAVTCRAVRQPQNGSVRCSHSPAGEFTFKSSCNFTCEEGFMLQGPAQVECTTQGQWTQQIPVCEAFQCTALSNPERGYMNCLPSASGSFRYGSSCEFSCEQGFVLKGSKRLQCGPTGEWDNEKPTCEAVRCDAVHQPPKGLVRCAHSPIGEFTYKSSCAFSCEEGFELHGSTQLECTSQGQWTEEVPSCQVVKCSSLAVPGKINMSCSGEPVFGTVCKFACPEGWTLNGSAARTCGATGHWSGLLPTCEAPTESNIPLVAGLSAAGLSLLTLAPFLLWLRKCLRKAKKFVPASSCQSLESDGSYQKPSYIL
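Assay system: HUVEC, human umbilical vein endothelial cells / Amount: 3,000 HUVEC/well / Controls: TNF-alpha positive control, DMSO neutral control / Compound dosing: single concentration / Medium: EGM-2 over gelatin coat / Evaluation: percent E-selectin-positive cells / Signal: immunofluorescence imaging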
FGF22 binding – binders of recombinant human FGF22 by thermal shift; Q9HCT0; 340,000 tested, 1.5% active; AID 651658; SYPRO orange fluorescence; percent of sucrose octasulfate shift, DMSO zero; activity (Tm shift, normalised), % at 9.99 µM;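 active = mean Tm shift, scaled 0 neutral to 100 positive control, at about 1.3% or above, every replicate too, limit read from the data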
Statin myotox sup – suppressors of simvastatin-induced myotoxicity in C2C12 myotubes; ATP luminescence, 48 h; scaled: DMSO 0, geranylgeraniol control 100; rescue of ATP level, % at 7.49 µM; 330,000 tested, 0.78% active; AID 602340;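 active = mean ATP rescue above about 67%, or every replicate alone reaching that limit, limit read from the data, passing the limit was not always enough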;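 also: myotubes were challenged with 10 µM simvastatin during compound exposure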
PglD DTNB – blocks C. jejuni PglD acetyltransferase activity; purified PglD enzyme, DTNB colorimetric CoA detection; inhibition, % at 12.5 µM; 360,000 tested, 0.098% active; AID 602405; in the data active = inhibition above about 16%, passing the limit was not always enough
Xi reactivation – X-chromosome reactivation activator; XiGFP mouse fibroblasts, % GFP-positive cells imaging, 3 d; cells co-treated with 5-aza-dC sensitizer; scaled so ellipticine positive control = 100%; activation, % at 7.58 µM; 360,000 tested, 0.055% active; AID 743238;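 active = mean normalized replicate activation at least 10% and every replicate at or above 10%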
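Material: XiGFP fibroblasts, SV40-immortalized. Buffer or medium: DMEM plus 5-aza-dC sensitizer. Compound: single concentration per compound, delivered by pin transfer. Times: 3 days compound exposure. Controls: ellipticine 6 µM.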
A number is an active result; i = inactive; nt = no result given.

SMILES | DENV2 CPE | E-selectin induc | FGF22 binding | Statin myotox sup | PglD DTNB | Xi reactivation
Cc1ccc(S(=O)(=O)N(C)C)cc1NC(=O)COc1ccc(-c2nnco2)cc1 | i | i | i | i | i | i
CCNC(=O)C[C@@H]1C=C[C@@H](NC(=O)NC2CCCCC2)[C@H](CO)O1 | i | i | i | i | i | i
COc1ccc(C=C2CS(=O)(=O)CC(=Cc3ccc(OC)cc3)C2=O)cc1 | i | i | 44 | i | i | i
CO[C@@H](CN(C)S(=O)(=O)c1ccc(Cl)cc1)[C@@H](C)CN([C@@H](C)CO)S(=O)(=O)c1cccc(Cl)c1 | i | i | i | i | i | i
COCC#Cc1cnc2c(c1)C(=O)N([C@H](C)CO)C[C@@H](C)[C@@H](CN(C)C(=O)c1cnccn1)O2 | i | nt | i | i | i | i
Cc1ccc(/C=N/NC(=O)Cn2cnc3ccccc32)cc1 | i | i | i | i | i | i
CCCN1[C@@H]2c3ccc(-c4ccc(F)cc4)c(=O)n3C[C@H]1[C@H](CO)[C@H]2C(=O)NCC1CC1 | i | i | i | i | i | i
CC[n+]1c(C)sc2c3ccsc3ccc21 | i | nt | 43.3 | i | nt | i
COc1cccc(-n2c(Cc3cc(=O)[nH]c(=O)[nH]3)nnc2SCC(=O)N2CCCCCC2)c1 | 69 | nt | i | i | i | i
CCCC(=O)Nc1ccc2c(c1)C(=O)N(C)C[C@H](OC)[C@H](C)CN(C(=O)C1CCCC1)[C@@H](C)CO2 | i | i | i | i | i | i
COCC(=O)N1CC2(C1)[C@@H](c1ccccc1)[C@H](CO)N2C(=O)c1ccncc1 | nt | nt | nt | nt | nt | i
COc1cccc(S(=O)(=O)N2CCC3(CC2)CN(C(=O)Nc2ccc(F)cc2)[C@@H](CO)c2[nH]c4cc(OC)ccc4c23)c1 | i | i | i | nt | nt | i
CCCN(C)C[C@@H]1Oc2cc(-c3ccncc3)ccc2S(=O)(=O)N([C@@H](C)CO)C[C@@H]1C | i | i | i | i | i | i
COc1ccccc1-c1cnc2c(c1)C(=O)N([C@H](C)CO)C[C@H](C)[C@@H](CN(C)C(=O)c1cccnc1)O2 | i | i | i | i | i | i
Clc1ccc(-c2nnc(C3CC3)o2)cc1 | i | nt | i | i | nt | i
COc1ccc2c3c([nH]c2c1)[C@@H](CO)N(C(=O)CN(C)C)CC31CN(Cc2ccccc2)C1 | 39 | i | i | nt | nt | i
C[C@H](CO)N1C[C@H](C)[C@H](CN(C)C(=O)Nc2cccc(C(F)(F)F)c2)OCc2ccccc2-c2c(n(C)c3ccccc23)C1=O | 25 | i | i | nt | nt | i
C[C@H](CO)N1C[C@H](C)[C@H](CN(C)C(=O)Nc2ccc(C(F)(F)F)cc2)Oc2c(NC(=O)CCCCCC(=O)Nc3ccccc3N)cccc2C1=O | 35 | nt | i | nt | nt | i
COCCN(C[C@@H]1N[C@@H](CO)[C@H]1c1ccc(-c2cccnc2)cc1)C(C)=O | 30.3 | i | i | i | i | i
O=C(O)Cn1cc(/C=C2/NC(=O)N(c3ccc(Cl)cc3)C2=O)c2ccccc21 | i | nt | 2.4 | i | i | i
CCn1cc(-c2ccnc3cc(C(=O)O)nn23)c(C)n1 | i | nt | 43 | i | i | i
O=C(NCc1ccccc1)[C@H]1CCCN1C(=O)[C@H]1CCCN1C(=O)c1ccc(Cl)cc1 | 44 | i | i | nt | nt | i
COc1cccc(NC(=O)N(C)C[C@@H]2OCc3cnnn3CCCC(=O)N([C@@H](C)CO)C[C@@H]2C)c1 | 79 | i | i | i | i | i
O=C(c1cccnc1)N1C[C@@H]2[C@H](c3ccccc31)[C@@H](CO)N2C(=O)C1CCCCC1 | 52 | i | i | i | i | i
CCCCN1C(N)=NC[C@@H]1C(C)O (stereo not given in full) | 23 | i | i | i | i | i
CN(C)CCCNC(=O)[C@H]1[C@H](CO)[C@H]2Cn3c(ccc(C4=CCCCC4)c3=O)[C@@H]1N2Cc1cocn1 | i | i | i | i | i | i
Cc1ccc(C(=O)N/N=C\c2ccc(OC(=O)c3cccc(F)c3)cc2)cn1 | i | i | i | i | i | i
O=C(C[C@@H]1CC[C@H](NC(=O)Nc2ccc3c(c2)OCO3)[C@@H](CO)O1)NCc1ccccc1 | i | i | i | i | i | i
